Screening results (PubChem BioAssay)
Myeloid diff 2: compounds promoting myeloid differentiation. ER-HoxA9 myeloid progenitors, lysozyme-GFP differentiation, flow cytometry. calls only at 10 µM. 1% of 360,000 active;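 active means normalized GFP-positive differentiation at or above the plate's own cutoff, the solvent-only control mean plus 3 SD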;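 further: cells exposed to compound for four days before flow analysis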
T cell modulator: modulates CD8 T cell binding to vesicles; 2C CD8+ T cell-vesicle binding, flow cytometry; hits give low values; response (vesicle binding), % at 7 µM; 0.068% of 330,000 active; AID 2052;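 active means response, share of CD8 T cells binding vesicles, and their 90th percentile fluorescence all below set limits, cut at about 80% in these data, passing the limit was not always enough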;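 further: values below 100% mean blocked vesicle binding to the CD8+ T cells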
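incubation = binding step 1.5 h, 37 °C, antibody labelling 20 min, ice | test system = 2C mouse CD8+ T cells | read-out basis = percent CD8+ FL2 mean versus row control | controls = Peptide-free naked vesicles (low) and QL9 vesicles with 0.7% DMSO vehicle (high) | detection = flow cytometry of vesicle-bound cells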
NR2E3 ag-1: agonists of human nuclear receptor NR2E3; 0.12% of 320,000 active; AID 2300; GST-NR2E3/biotin-RetCOR TR-FRET, 1536-well; Q9Y5X4; inhibition of corepressor binding, % at 4.78 µM;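 active means percent inhibition above the cutoff of mean plus 3 SD of all tested compounds, set per screening campaign, cut at about 20% in these data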;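 further: 0% = DMSO wells and 100% = biotin wells as full block of FRET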
Target sequence (Q9Y5X4 whole entry, looked up): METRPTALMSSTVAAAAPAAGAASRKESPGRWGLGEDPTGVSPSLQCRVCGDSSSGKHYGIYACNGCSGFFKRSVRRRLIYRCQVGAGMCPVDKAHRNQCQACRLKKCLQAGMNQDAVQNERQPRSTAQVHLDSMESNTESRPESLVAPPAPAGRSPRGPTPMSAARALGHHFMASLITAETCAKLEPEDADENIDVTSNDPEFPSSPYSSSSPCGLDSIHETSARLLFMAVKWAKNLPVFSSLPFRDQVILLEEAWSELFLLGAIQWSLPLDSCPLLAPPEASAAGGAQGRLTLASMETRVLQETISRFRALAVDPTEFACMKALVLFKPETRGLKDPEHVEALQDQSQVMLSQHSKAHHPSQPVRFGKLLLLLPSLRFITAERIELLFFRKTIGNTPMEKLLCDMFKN
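Test system – NR2E3–RetCOR corepressor complex · Quantity – NR2E3 fusion 1.35 nM · Buffer or medium – Tris pH 7.5 · Incubation – Compound–protein incubation for 5 h at 4 °C · Technique – TR-FRET, Eu(K)-anti-GST donor, streptavidin-D2 acceptor, ex 340, em 617/671 nm · Evaluation – percent inhibition of 671/617 nm emission ratio versus biotin and DMSO controls · Plate – 1536-well format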
NR2E3 ag-2: agonists of human NR2E3 nuclear receptor; Q9Y5X4; CHO-S Gal4-NCOR/VP16-NR2E3 two-hybrid, luciferase; inhibition of corepressor binding, % at 3.98 µM; 0.35% of 360,000 active;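 active means inhibition above the mean of all tested compounds plus 3 SD, cut at about 70% in these data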;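 further: 0% = DMSO with NR2E3 transfected cells and 100% = cells lacking NR2E3 construct; higher means lower luciferase signal from less NR2E3 corepressor binding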
FXN GAA850 act: activators of GAA850 frataxin (FXN) promoter; HEK293 lucGAA850 FXN promoter luciferase reporter, 24 h; percent of 10 µM SAHA response; AID 540364; activation, % at 6 µM; 0.56% of 360,000 active;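 active means activation above the average of all compounds screened plus 3 SD, cutoff fixed separately per campaign, cut at about 7.5% in these data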;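 further: 0% = DMSO wells and 100% = 10 µM SAHA wells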
Starred values were filed as active, the others as inactive; ! = not active in a repeat. Hits are enriched below; roughly 2% of the tested compounds scored in any of these assays.

Results for O=C(NCC1CCCO1)c1ccccc1S(=O)(=O)c1ccc([N+](=O)[O-])cc1 (stereo not given) ?
Myeloid diff 2: active; T cell modulator: 173.0; NR2E3 ag-1: 0.0; NR2E3 ag-2: -18.1; FXN GAA850 act: 0.7

Results for CC[C@@H](C)[C@H](CN[C@H](CNC)C(C)C)NC[C@@H](C)c1ccc(CC(C)C)cc1 ?
Myeloid diff 2: active; T cell modulator: 848.4; NR2E3 ag-1: 1.6; NR2E3 ag-2: 7.4; FXN GAA850 act: 1.2

What do the screens show for `CCN1C(=O)[C@H]2[C@@H](c3ccc(-c4ccccc4)cc3)N3CCC[C@@]3(C(=O)OC)[C@H]2C1=O`?
Myeloid diff 2: inactive; NR2E3 ag-1: 0.3; NR2E3 ag-2: -25.0; FXN GAA850 act: 1.3

How did C#CCOc1ccccc1CNC1CCN(Cc2ccccc2)CC1 do in these assays?
Myeloid diff 2: inactive; T cell modulator: 153.3; NR2E3 ag-1: -0.1; NR2E3 ag-2: 8.5; FXN GAA850 act: 0.9

How did O=C(C1CCN(S(=O)(=O)c2cccnc2)CC1)N1CCN(c2ccccc2Cl)CC1 do in these assays?
Myeloid diff 2: inactive; T cell modulator: 189.3; NR2E3 ag-1: 1.8; NR2E3 ag-2: -9.9; FXN GAA850 act: 1.6

Results for COc1ccc(OC)c(NC(=O)CCN2CCCCC2)c1 ?
Myeloid diff 2: inactive; T cell modulator: 75.9*; NR2E3 ag-1: -3.1; NR2E3 ag-2: -10.2; FXN GAA850 act: 0.6

Results for COCCCNC(=O)C[C@H]1C[C@H](C(=O)N2CCCCC2)[C@@]2(C)c3[nH]c4ccc(Cl)cc4c3CCN2C1=O ?
Myeloid diff 2: active; NR2E3 ag-2: -0.8; FXN GAA850 act: -2.7

How did CCCCCCNC(=O)N1C/C=C\C(c2ccc(OC)cc2)N(Cc2ccc(F)cc2)C(=O)C1 (stereo not given) do in these assays?
Myeloid diff 2: inactive; NR2E3 ag-1: -2.4; NR2E3 ag-2: 30.6; FXN GAA850 act: 0.3

What do the screens show for `Cc1ccc(NC2=C/C(=N/S(=O)(=O)c3cccs3)c3ccccc3C2=O)cc1C`?
Myeloid diff 2: inactive; T cell modulator: 393.6; NR2E3 ag-1: 0.6; NR2E3 ag-2: -19.6; FXN GAA850 act: 4.7

How did O=C(CC1SC(N2CCCCC2)=NC1=O)Nc1ccc(C(=O)NCCc2ccc(F)cc2)cc1 (stereo not given) do in these assays?
Myeloid diff 2: active; T cell modulator: 407.1; NR2E3 ag-1: 1.3; NR2E3 ag-2: 13.6; FXN GAA850 act: 3.6

What do the screens show for `c1ccc2c(c1)nc(N1CCOCC1)c1ccccc12`?
Myeloid diff 2: inactive; T cell modulator: 374.3; NR2E3 ag-1: -1.2; NR2E3 ag-2: -29.3; FXN GAA850 act: -1.3

Results for CC1Cc2ccccc2N1C(=O)Cn1cc(C(F)(F)F)ccc1=O (stereo not given) ?
Myeloid diff 2: inactive; NR2E3 ag-2: 20.2; FXN GAA850 act: -1.2

Results for O=C(CNc1ccccc1F)Nc1cc(S(=O)(=O)N2CCCCC2)ccc1Cl ?
Myeloid diff 2: inactive; T cell modulator: 480.1; NR2E3 ag-1: 2.7; NR2E3 ag-2: -19.5; FXN GAA850 act: 0.8

What do the screens show for `O=C1C=C(Nc2ccccc2O)c2ccccc2C1=O`?
Myeloid diff 2: inactive; T cell modulator: 540.5; NR2E3 ag-1: -0.3; NR2E3 ag-2: -45.4; FXN GAA850 act: -3.3

What do the screens show for `CC1(C(=O)NS(=O)(=O)C2CC2)CCCN(C(=O)c2ccc3c(c2)OCO3)C1` (stereo not given)?
Myeloid diff 2: inactive; NR2E3 ag-2: 14.1; FXN GAA850 act: -2.5

What do the screens show for `COCCn1c(SCC(=O)Nc2ccc3c(c2)OCCO3)nc2c(c1=O)SC(C)C2` (stereo not given)?
Myeloid diff 2: active; T cell modulator: 774.9; NR2E3 ag-1: 1.7; NR2E3 ag-2: -14.5; FXN GAA850 act: 2.0

Results for Cc1ccccc1N/C(=N/S(=O)(=O)c1ccccc1)c1ccc(F)cc1 ?
Myeloid diff 2: active; T cell modulator: 64.7; NR2E3 ag-1: 0.0; NR2E3 ag-2: 13.9; FXN GAA850 act: 0.7

Results for O=C(N/N=C/c1ccncc1)c1cc2ccccc2cc1O ?
Myeloid diff 2: inactive; T cell modulator: 460.1; NR2E3 ag-2: -55.0; FXN GAA850 act: 1.8

What do the screens show for `COc1ccc(OC)c(C2=NOC(C(=O)Nc3ccccc3SC)C2)c1` (stereo not given)?
Myeloid diff 2: inactive; T cell modulator: 223.1; NR2E3 ag-1: 0.1; NR2E3 ag-2: 6.4; FXN GAA850 act: 1.0

What do the screens show for `COc1ccc(C2COC(=O)C2=N)c(NC(=O)c2ccc(Cl)cc2)c1` (stereo not given)?
Myeloid diff 2: inactive; T cell modulator: 0.0*; NR2E3 ag-1: -0.1; NR2E3 ag-2: -23.0; FXN GAA850 act: 0.1

What do the screens show for `CC(=O)N1N=C(c2ccco2)CC1c1cc2cc(C)ccc2nc1Cl` (stereo not given)?
Myeloid diff 2: active; T cell modulator: 453.9; NR2E3 ag-1: 2.8; NR2E3 ag-2: -23.7; FXN GAA850 act: 3.0

What do the screens show for `CCc1ccc(CN(C)C(=O)c2ccc3c(c2)OCCO3)cc1`?
Myeloid diff 2: active; T cell modulator: 351.7; NR2E3 ag-1: 0.9; NR2E3 ag-2: -28.6; FXN GAA850 act: -0.3

How did CCCN(CC(=O)Nc1ccccc1C)C(=O)C1CCCN(C(=O)c2ccc(Cl)cc2)C1 (stereo not given) do in these assays?
Myeloid diff 2: active; T cell modulator: 384.0; NR2E3 ag-1: 2.1; NR2E3 ag-2: 7.3; FXN GAA850 act: 1.5

How did CC(C)[C@@H]1Cc2[nH][nH]c(=O)c2[C@H](C)O1 do in these assays?
Myeloid diff 2: inactive; NR2E3 ag-2: -4.6

Results for CC(O)(c1ccccc1)c1nc(-c2ccc(Cl)cc2)cs1 (stereo not given) ?
Myeloid diff 2: inactive; NR2E3 ag-2: 0.1; FXN GAA850 act: 2.1

Results for C#CCSc1n[nH]c(-c2ccco2)n1 ?
Myeloid diff 2: active; T cell modulator: 879.1; NR2E3 ag-1: 0.8; NR2E3 ag-2: -8.7; FXN GAA850 act: 1.6

What do the screens show for `COc1ccc(NS(=O)(=O)c2ccc3[nH]c(=O)[nH]c3c2)cc1`?
Myeloid diff 2: inactive; T cell modulator: 104.8; NR2E3 ag-1: -0.2; NR2E3 ag-2: -26.5; FXN GAA850 act: 1.6

Results for CCN(CC)S(=O)(=O)c1ccc(Cl)c(NC(=O)COC(=O)c2ccc(O)cc2)c1 ?
Myeloid diff 2: inactive; T cell modulator: 311.0; NR2E3 ag-1: -3.3; NR2E3 ag-2: -13.1; FXN GAA850 act: 0.1

Results for Cc1ccc(S(=O)(=O)C=CS(=O)(=O)c2ccc(C)cc2)cc1 ?
Myeloid diff 2: inactive; NR2E3 ag-2: 7.3; FXN GAA850 act: -1.6

How did Cc1cc(C)nc(NC(=O)/C=C/c2ccccc2Cl)n1 do in these assays?
Myeloid diff 2: active; T cell modulator: 370.6; NR2E3 ag-1: -2.5; NR2E3 ag-2: -22.3; FXN GAA850 act: 0.4

Results for COCCn1ccc2c(OCC(=O)NCc3ccc(C)cc3)cccc2c1=O ?
Myeloid diff 2: inactive; T cell modulator: 379.4; NR2E3 ag-1: 0.4; NR2E3 ag-2: -22.6; FXN GAA850 act: 0.2

How did c1ccc2c(c1)CNc1ccccc1-2 do in these assays?
Myeloid diff 2: inactive; NR2E3 ag-2: -8.6; FXN GAA850 act: 0.0

Results for COC(=O)C1=C(C)NC2=C(C(=O)CC(c3cccs3)C2)C1c1ccsc1 (stereo not given) ?
Myeloid diff 2: inactive; T cell modulator: 260.0; NR2E3 ag-1: 1.4; NR2E3 ag-2: -41.4; FXN GAA850 act: -5.8

How did COC(=O)c1oc2ccc(OC)cc2c1N do in these assays?
Myeloid diff 2: active; T cell modulator: 530.2; NR2E3 ag-1: -0.3; NR2E3 ag-2: -22.7; FXN GAA850 act: 5.5
